Key:
Format in all cases: functional
[1] = tested on: RXF 393; assay: Cytotoxicity against human RXF393 cells after 48 hrs by SRB assay; conditions: RXF 393, 48 h
Procedure, shortened: (§1)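 Five-dose run from the sixty-line panel, at 10−4, 10−5, 10−6, 10−7 and 10−8 M. SRB-stain OD is read just before compound addition, after 48 hrs of exposure, and in vehicle controls, giving percentage growth; negative growth indicates cytotoxicity. GI50 is the concentration giving 50% reduction in net protein increase versus control cells. LC50 is the concentration lethal to 50% of cells.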

[2] = tested on: MDA-MB-231; assay: Cytotoxicity against human MDA-MB-231 cells after 48 hrs by SRB assay; conditions: MDA-MB-231, 48 h; for CC50: read-out: LC50 (the source's name); procedure, shortened: as §1
[3] = tested on: A498; assay: Cytotoxicity against human A498 cells assessed as growth inhibition at 10 uM after 48 hrs by SRB assay; conditions: A498, 48 h, read-out: GI
Procedure, shortened: (§2)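 Single-dose screen at 10µM across the sixty-cell-line panel. Percentage growth is derived from SRB-stain OD taken just before compound exposure, after 48 hrs exposure, and in vehicle-treated controls. Negative values indicate cytotoxicity.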

[4] = tested on: TK-10; assay: Cytotoxicity against human TK10 cells after 48 hrs by SRB assay; conditions: TK-10, 48 h; for CC50: read-out: LC50 (the source's name); procedure, shortened: as §1
[5] = tested on: K562; assay: Cytotoxicity against human K562 cells after 48 hrs by SRB assay; conditions: K562, 48 h; for CC50: read-out: LC50 (the source's name); procedure, shortened: as §1
[6] = tested on: A498; assay: Cytotoxicity against human A498 cells after 48 hrs by SRB assay; conditions: A498, 48 h; procedure, shortened: as §1
[7] = Cytotoxicity against human OVCAR5 cells after 48 hrs by SRB assay; conditions: OVCAR-5, 48 h; for CC50: read-out: LC50 (the source's name); procedure, shortened: as §1
[8] = Cytotoxicity against human UACC257 cells after 48 hrs by SRB assay; conditions: UACC-257, 48 h; for CC50: read-out: LC50 (the source's name); procedure, shortened: as §1
[9] = tested on: NCI-H23; assay: Cytotoxicity against human NCI-H23 cells after 48 hrs by SRB assay; conditions: NCI-H23, 48 h; procedure, shortened: as §1
[10] = tested on: COLO 205; assay: Cytotoxicity against human COLO205 cells after 48 hrs by SRB assay; conditions: COLO 205, 48 h; for CC50: read-out: LC50 (the source's name); procedure, shortened: as §1
[11] = tested on: MDA-MB-468; assay: Cytotoxicity against human MDA-MB-468 cells assessed as growth inhibition at 10 uM after 48 hrs by SRB assay; conditions: MDA-MB-468, 48 h, read-out: GI; procedure, shortened: as §2
[12] = tested on: SR; assay: Cytotoxicity against human SR cells after 48 hrs by SRB assay; procedure, shortened: as §1
[13] = Cytotoxicity against human NCI-ADR-RES cells after 48 hrs by SRB assay; conditions: for CC50: read-out: LC50 (the source's name); procedure, shortened: as §1
[14] = tested on: SF-295; assay: Cytotoxicity against human SF295 cells after 48 hrs by SRB assay; conditions: SF-295, 48 h; procedure, shortened: as §1
[15] = Cytotoxicity against human OVCAR5 cells assessed as growth inhibition at 10 uM after 48 hrs by SRB assay; conditions: OVCAR-5, 48 h, read-out: GI; procedure, shortened: as §2
[16] = tested on: UACC-62; assay: Cytotoxicity against human UACC62 cells after 48 hrs by SRB assay; conditions: UACC-62, 48 h; procedure, shortened: as §1
[17] = tested on: SK-MEL-5; assay: Cytotoxicity against human SK-MEL-5 cells after 48 hrs by SRB assay; conditions: SK-MEL-5, 48 h; procedure, shortened: as §1
[18] = tested on: SW-620; assay: Cytotoxicity against human SW620 cells after 48 hrs by SRB assay; conditions: SW-620, 48 h; for CC50: read-out: LC50 (the source's name); procedure, shortened: as §1
[19] = tested on: HCT-116; assay: Cytotoxicity against human HCT116 cells after 48 hrs by SRB assay; conditions: HCT-116, 48 h; procedure, shortened: as §1
[20] = tested on: NCI-H226; assay: Cytotoxicity against human NCI-H226 cells after 48 hrs by SRB assay; conditions: NCI-H226, 48 h; for CC50: read-out: LC50 (the source's name); procedure, shortened: as §1
[21] = tested on: MDA-MB-435; assay: Cytotoxicity against human MDA-MB-435 cells after 48 hrs by SRB assay; conditions: MDA-MB-435, 48 h; procedure, shortened: as §1
[22] = tested on: TK-10; assay: Cytotoxicity against human TK10 cells assessed as growth inhibition at 10 uM after 48 hrs by SRB assay; conditions: TK-10, 48 h, read-out: GI; procedure, shortened: as §2
[23] = tested on: 786-0; assay: Cytotoxicity against human 786-0 cells after 48 hrs by SRB assay; conditions: 786-0, 48 h; procedure, shortened: as §1
[24] = tested on: SN12C; assay: Cytotoxicity against human SN12C cells after 48 hrs by SRB assay; conditions: for CC50: read-out: LC50 (the source's name); procedure, shortened: as §1
[25] = tested on: SK-MEL-2; assay: Cytotoxicity against human SK-MEL-2 cells after 48 hrs by SRB assay; conditions: SK-MEL-2, 48 h; procedure, shortened: as §1
[26] = tested on: NCI-H226; assay: Cytotoxicity against human NCI-H226 cells assessed as growth inhibition at 10 uM after 48 hrs by SRB assay; conditions: NCI-H226, 48 h, read-out: GI; procedure, shortened: as §2
[27] = tested on: T47D; assay: Cytotoxicity against human T47D cells after 48 hrs by SRB assay; procedure, shortened: as §1
[28] = tested on: MDA-MB-468; assay: Cytotoxicity against human MDA-MB-468 cells after 48 hrs by SRB assay; conditions: MDA-MB-468, 48 h; procedure, shortened: as §1
[29] = tested on: NCI-H460; assay: Cytotoxicity against human NCI-H460 cells after 48 hrs by SRB assay; conditions: NCI-H460, 48 h; for CC50: read-out: LC50 (the source's name); procedure, shortened: as §1
[30] = tested on: BT-549; assay: Cytotoxicity against human BT549 cells after 48 hrs by SRB assay; conditions: BT-549, 48 h; for CC50: read-out: LC50 (the source's name); procedure, shortened: as §1
[31] = tested on: OVCAR-8; assay: Cytotoxicity against human OVCAR8 cells after 48 hrs by SRB assay; conditions: OVCAR-8, 48 h; for CC50: read-out: LC50 (the source's name); procedure, shortened: as §1
[32] = tested on: MCF7; assay: Cytotoxicity against human MCF7 cells after 48 hrs by SRB assay; conditions: MCF7, 48 h; procedure, shortened: as §1
[33] = tested on: HOP-62; assay: Cytotoxicity against human HOP62 cells after 48 hrs by SRB assay; conditions: HOP-62, 48 h; for CC50: read-out: LC50 (the source's name); procedure, shortened: as §1
[34] = tested on: IGROV-1; assay: Cytotoxicity against human IGROV1 cells after 48 hrs by SRB assay; conditions: IGROV-1, 48 h; for CC50: read-out: LC50 (the source's name); procedure, shortened: as §1
[35] = tested on: SK-OV-3; assay: Cytotoxicity against human SKOV3 cells after 48 hrs by SRB assay; conditions: SK-OV-3, 48 h; procedure, shortened: as §1
[36] = tested on: SNB-19; assay: Cytotoxicity against human SNB19 cells after 48 hrs by SRB assay; conditions: SNB-19, 48 h; procedure, shortened: as §1
[37] = tested on: LOX IMVI; assay: Cytotoxicity against human LOXIMVI cells after 48 hrs by SRB assay; conditions: for CC50: read-out: LC50 (the source's name); procedure, shortened: as §1

Cc1ccc(Cn2cc(C=C3C(=O)N(C)C(=O)N(C)C3=O)c3ccccc32)cc1
GI50 [1]: 15.2 µM | LC50 (lethal concentration, 50%) [1]: > 100 µM | GI50 [2]: 13.6 µM | CC50 [2]: > 100 µM | inhibition of growth at 10 µM [3]: -91% | GI50 [4]: 0.28 µM | CC50 [4]: > 100 µM | GI50 [5]: 2.23 µM | CC50 [5]: > 100 µM | GI50 [6]: 0.12 µM | LC50 [6]: 0.69 µM | GI50 [7]: 0.07 µM | CC50 [7]: > 100 µM | GI50 [8]: 2.02 µM | CC50 [8]: > 100 µM | GI50 [9]: 8.19 µM | LC50 [9]: > 100 µM | GI50 [10]: 1.89 µM | CC50 [10]: > 100 µM | inhibition of growth at 10 µM [11]: -62% | GI50 [12]: 1.89 µM | LC50 (lethal concentration, 50%) [12]: > 100 µM | GI50 [13]: 6.23 µM | CC50 [13]: > 100 µM | GI50 [14]: 2.02 µM | LC50 [14]: > 100 µM | inhibition of growth at 10 µM [15]: -23% | GI50 [16]: 2.42 µM | LC50 [16]: > 100 µM | GI50 [17]: 9.17 µM | LC50 [17]: > 100 µM | CC50 [18]: > 100 µM | GI50 [19]: 5.45 µM | LC50 [19]: > 100 µM | GI50 [20]: 1.95 µM | CC50 [20]: > 100 µM | LC50 [21]: > 100 µM | inhibition of growth at 10 µM [22]: -4% | GI50 [23]: 22.1 µM | LC50 [23]: > 100 µM | GI50 [24]: > 100 µM | CC50 [24]: > 100 µM | GI50 [25]: 3.36 µM | inhibition of growth at 10 µM [26]: -63% | GI50 [27]: 5 µM | LC50 [27]: > 100 µM | GI50 [28]: 0.03 µM | LC50 [28]: 0.62 µM | GI50 [29]: 0.91 µM | CC50 [29]: > 100 µM | GI50 [30]: 13.5 µM | CC50 [30]: > 100 µM | GI50 [31]: > 100 µM | CC50 [31]: > 100 µM | GI50 [32]: 6.76 µM | LC50 [32]: > 100 µM | GI50 [33]: 7.44 µM | CC50 [33]: > 100 µM | GI50 [34]: 2.95 µM | CC50 [34]: > 100 µM | GI50 [35]: 23.7 µM | LC50 [35]: > 100 µM | GI50 [36]: 26.8 µM | LC50 [36]: > 100 µM | GI50 [37]: 27.8 µM | CC50 [37]: > 100 µM

CN1C(=O)C(=Cc2cn(Cc3ccc(F)cc3)c3ccccc23)C(=O)N(C)C1=O
GI50 [1]: 14.9 µM | LC50 (lethal concentration, 50%) [1]: > 100 µM | GI50 [2]: 23.6 µM | CC50 [2]: > 100 µM | inhibition of growth at 10 µM [3]: -85% | GI50 [4]: 0.59 µM | CC50 [4]: > 100 µM | CC50 [5]: > 100 µM | GI50 [6]: 0.07 µM | LC50 [6]: 0.67 µM | GI50 [7]: 0.11 µM | CC50 [7]: > 100 µM | GI50 [8]: 2.52 µM | CC50 [8]: > 100 µM | GI50 [9]: 51.5 µM | LC50 [9]: > 100 µM | GI50 [10]: 1.44 µM | CC50 [10]: > 100 µM | inhibition of growth at 10 µM [11]: -71% | GI50 [12]: > 100 µM | LC50 (lethal concentration, 50%) [12]: > 100 µM | GI50 [13]: > 100 µM | CC50 [13]: > 100 µM | GI50 [14]: 1.97 µM | LC50 [14]: > 100 µM | inhibition of growth at 10 µM [15]: -33% | GI50 [16]: 2.89 µM | LC50 [16]: > 100 µM | GI50 [17]: > 100 µM | LC50 [17]: > 100 µM | GI50 [18]: > 100 µM | CC50 [18]: > 100 µM | GI50 [19]: 6.26 µM | LC50 [19]: > 100 µM | GI50 [20]: 2.56 µM | CC50 [20]: > 100 µM | GI50 [21]: > 100 µM | LC50 [21]: > 100 µM | inhibition of growth at 10 µM [22]: -15% | GI50 [23]: 22.7 µM | LC50 [23]: > 100 µM | GI50 [24]: > 100 µM | CC50 [24]: > 100 µM | GI50 [25]: 6.35 µM | inhibition of growth at 10 µM [26]: -78% | GI50 [27]: 5.38 µM | LC50 [27]: > 100 µM | GI50 [28]: 0.03 µM | LC50 [28]: 0.5 µM | GI50 [29]: 0.37 µM | CC50 [29]: > 100 µM | GI50 [30]: 24.1 µM | CC50 [30]: > 100 µM | GI50 [31]: > 100 µM | CC50 [31]: > 100 µM | GI50 [32]: > 100 µM | LC50 [32]: > 100 µM | GI50 [33]: 7.7 µM | CC50 [33]: > 100 µM | GI50 [34]: 4.33 µM | CC50 [34]: > 100 µM | GI50 [35]: 15.3 µM | LC50 [35]: > 100 µM | GI50 [36]: 26.7 µM | LC50 [36]: > 100 µM | GI50 [37]: > 100 µM | CC50 [37]: > 100 µM

From ChEMBL document CHEMBL3102840, “Synthesis and anti-proliferative activity of aromatic substituted 5-((1-benzyl-1H-indol-3-yl)methylene)-1,3-dimethylpyrimidine-2,4,6(1H,3H,5H)-trione analogs against human tumor cell lines” (2014)
